Source: PubChem
FLuc stim CS: affects firefly luciferase, flagging false hits in luciferase stimulation screens. ATPlite luciferase biochemical, luminescence, 10 min; 0 = ATP-free wells, 1 = DMSO control. 200,000 tested, under 10 active. activation factor at 10 µM. AID 1027;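 active means luciferase activation factor, scaled between plate controls, of at least 2 with compound at 10 µM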
Target sequence (P08659 whole entry, looked up): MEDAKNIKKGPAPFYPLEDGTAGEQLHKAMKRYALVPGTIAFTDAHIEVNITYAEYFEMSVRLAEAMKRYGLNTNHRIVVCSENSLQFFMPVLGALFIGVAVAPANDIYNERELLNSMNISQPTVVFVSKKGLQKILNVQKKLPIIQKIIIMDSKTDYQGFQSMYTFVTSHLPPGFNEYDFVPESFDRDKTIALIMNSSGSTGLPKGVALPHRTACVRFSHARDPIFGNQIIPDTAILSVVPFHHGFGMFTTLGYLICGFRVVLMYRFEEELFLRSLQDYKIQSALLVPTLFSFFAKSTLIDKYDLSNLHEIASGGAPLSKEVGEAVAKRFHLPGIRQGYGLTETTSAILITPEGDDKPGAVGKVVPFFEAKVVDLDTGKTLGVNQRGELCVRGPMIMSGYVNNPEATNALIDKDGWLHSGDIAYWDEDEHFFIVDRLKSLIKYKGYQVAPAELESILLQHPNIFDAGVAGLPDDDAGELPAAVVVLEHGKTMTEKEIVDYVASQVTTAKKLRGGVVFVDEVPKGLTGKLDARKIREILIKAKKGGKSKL
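Assay system: Luciferase/luciferin detection reagent, cell-free biochemical luciferase assay / Read-out: luciferase activation / Benchmarks: No-ATP low control, compound-free enzyme-plus-ATP high control / Medium: PBS buffer for ATP / Detection: luminescence measurement of luciferase light output / Schedule: 10 min at ambient temperature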
FLuc inh counter: counter-screen for luciferase assay inhibitors: firefly luciferase inhibition; ATPLite firefly luciferase biochemical luminescence, 10 min; inhibition, % at 10 µM; 1.5% of 200,000 active; AID 1006;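 active means inhibition above about 50% when tested at 10 µM, limit read from the data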
PPC-1+TRAIL kill: compounds killing PPC-1 cancer cells with TRAIL present (potentiator screen, no TRAIL-free arm) | PPC-1 cells + TRAIL, ATPLite viability luminescence | cell killing (% activity), % at 4 µM or 5 µM | 0.41% of 220,000 active | AID 1443;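 active means cell killing above 50% in the first pass at 4 µM, then a duplicate retest at 5 µM averaging 50% or more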;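 further: plate controls were cells with TRAIL plus DMSO for no effect and medium-only wells lacking cells for full effect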
TRAIL sens C8: sensitizes caspase-8 expressing cells to TRAIL; NB7+C8 cells + TRAIL, ATPlite viability luminescence; 1% of 360,000 active; inhibition (viability loss, TRAIL sensitization), % at 10 µM;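 active means compounds causing at least 50% loss of cell viability in the single-dose screen, relative to plate controls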
An asterisk follows results filed as active; x = not tested or not shown. Sampled rows, rich in hits. Any-hit rate of the full collection: about 1.5%.

SMILES | FLuc stim CS | FLuc inh counter | PPC-1+TRAIL kill | TRAIL sens C8
CCOC(=O)c1sc(/N=C/c2ccc(O)cc2O)cc1C | 0.1 | 86* | 22 | 11
O=C(NCc1cccnc1)C1CC(c2ccc(Cl)c(Cl)c2)=NO1 (stereo unspecified) | x | x | x | -1
CCOc1ccc(-c2cn3ccccc3n2)cc1[N+](=O)[O-] | 0.2 | 78* | 40 | 52*
CS(=O)(=O)c1ccc(C(=O)OCC(=O)N2CCN(CCC3CCCCC3)CC2)cc1[N+](=O)[O-] | x | x | x | 89*
O=C(Nc1nnc(-c2cc(Cl)ccc2Cl)o1)C1=COCCO1 | x | x | x | 9
CCc1cc2c(=O)c(-c3ccc4c(c3)OCCO4)coc2cc1OS(C)(=O)=O | 0.5 | 52* | 11 | 37
CCN(C[C@H]1N[C@@](CC)(C(=O)OC)[C@H]2C(=O)N(Cc3ccccc3)C(=O)[C@@H]12)C(=O)C1CCCCC1 | x | x | x | -4
c1ccc(-c2nc3ccccc3s2)nc1 | 0.4 | 61* | 14 | 17
COc1ccc(OCc2cccc(C(=O)Nn3cc([N+](=O)[O-])cn3)c2)cc1 | 0.3 | 70* | 37 | 28
CSc1ccc(NC(=O)Nc2cc(C)ccn2)cc1 | x | x | 33 | 55*
Cc1ccc(C#N)c(SCc2nnc(-c3ccc(Cl)cc3)o2)n1 | 0.4 | 60* | 64* | 82*
OC(c1cc(-c2cccc(Cl)c2)nc2ccccc12)C1CCCCN1 (stereo unspecified) | x | x | x | 67*
Cc1ccc2nc(-c3ccc(NC(=O)COC(=O)c4ccco4)cc3)sc2c1 | 1 | -1 | 55* | 71*
CC(=O)Nc1ccc(C(=O)N2CCCCC2c2cc(C(=O)N3CCOCC3)no2)cc1 (stereo unspecified) | x | x | x | -11
Cc1cc(C(=O)COC(=O)c2ccccc2O)c(C)n1Cc1cccs1 | 0.1 | 90* | -2 | 90*
CC(Sc1nc2c(c(=O)[nH]1)CCCC2)C(=O)Nc1ccccc1C#N (stereo unspecified) | x | x | x | -1
CC(=O)O[C@@H]1C[C@H](c2ccccc2)OC(=O)CCCCC1=O | x | x | x | 8
CC(NC(=O)c1ccco1)C(=O)N1CCCCC1 (stereo unspecified) | x | x | x | -12
CN1C(=O)C(O)(CC(=O)c2cccnc2)c2ccccc21 (stereo unspecified) | 1 | -4 | -6 | -12
Cc1cc(/C=N\NC(=O)COc2cccc3cccnc23)c(C)n1-c1ccccc1 | 0.3 | 71* | 12 | 23
COc1ccc(CN2CCNC(=O)C2CC(=O)NCC2CCOCC2)c(F)c1 (stereo unspecified) | x | x | x | -1
COc1cccc(-c2cn3nc4c(nc3n2)CCCC4)c1 | 0.3 | 68* | 3 | 53*
COc1ccc(C(=O)COC(=O)c2ccco2)cc1 | 0.3 | 72* | 24 | -6
COc1ccc(S(=O)(=O)N2CCCC(C(=O)N3CCN(Cc4ccccc4)CC3)C2)cc1Cl (stereo unspecified) | x | x | x | 4
CC(=O)Nc1ccc(C(=O)N/N=C/c2ccc(F)cc2)cc1 | 1 | 4 | 3 | 1
SMILES | FLuc stim CS | FLuc inh counter | PPC-1+TRAIL kill | TRAIL sens C8
CC1=CC(=O)c2ccccc2C1=O | 1 | -2 | 35 | 2
Cc1ccc(-c2nc(N)s[n+]2-c2ccccc2)cc1 | 0.2 | 80* | 17 | 22
CC1(C)N=C(N)N=C(N)N1c1ccc(OCC(=O)N2CCOCC2)c(Cl)c1 | x | x | x | 83*
CC(=O)Nc1cccc(C(=O)NN2C(=O)NC3(CCC(C)CC3)C2=O)c1 (stereo unspecified) | x | x | x | 3
O=C(c1cc(-c2ccc3c(c2)OCO3)on1)N1CCCCC1 | x | x | x | 57*
Cc1cc(C)n(CC(=O)Nc2ccc3c(c2)OCO3)c(=O)c1C#N | x | x | x | -2
CCn1c(-c2cc(-c3ccc(C)c(C)c3)nc3ccccc23)n[nH]c1=S | 0.5 | 53* | 1 | x
CS(=O)(=O)c1nc(-c2ccccc2)cc(C(F)(F)F)n1 | 1.1 | -6 | -2 | 59*
O=C(N/N=C/C(Cl)=C\c1ccccc1)c1cccs1 | x | x | 5 | 26
COc1cccc(-c2cc(C(F)(F)F)n3nc(N)nc3n2)c1 | 1.1 | -8 | 13 | 4
c1ccc(-c2ccc(-c3cn4c(n3)CCC4)cc2)cc1 | 0.3 | 65* | 50 | 72*
Cc1ccc(N/C(N)=N/c2nc3c(c(=O)[nH]2)CCCC3)c(C)c1 | 1.1 | -6 | 31 | 18
CC(C)c1ccc(-c2cc(C(=O)NN3CCN(C)CC3)c3ccccc3n2)cc1 | 0.1 | 88* | 66* | 77*
CC(=O)OCn1ncc(N2CCOCC2)c(Br)c1=O | x | x | x | 9
COc1ccc(CCC(=O)OCC(=O)Nc2ccc(OC)c(OC)c2)cc1OC | x | x | x | 7
COc1ccc(N=[N+]([O-])c2ccc(OC)cc2)cc1 | x | x | x | 67*
